In ChEMBL document CHEMBL3124898, “Constituents of an extract of Cryptocarya rubra housed in a repository with cytotoxic and glucose transport inhibitory effects” (J Nat Prod, 2014) one finds IC50 and Activity data, which are given here for nine compounds.

One assay relates to HT-29. Kind of assay: Cytotoxicity against human HT-29 cells. In kind it is functional, cell-based. The essentials:
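HT-29 human colon cancer cells treated with serial dilutions of test samples. IC50 derived by nonlinear regression. Measured in triplicate in two independent experiments. Paclitaxel served as positive control.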

Assay [1] has as its target T1, Solute carrier family 2, facilitated glucose transporter member 1 (Homo sapiens) (UniProt P11166).
T1 sequence (whole entry): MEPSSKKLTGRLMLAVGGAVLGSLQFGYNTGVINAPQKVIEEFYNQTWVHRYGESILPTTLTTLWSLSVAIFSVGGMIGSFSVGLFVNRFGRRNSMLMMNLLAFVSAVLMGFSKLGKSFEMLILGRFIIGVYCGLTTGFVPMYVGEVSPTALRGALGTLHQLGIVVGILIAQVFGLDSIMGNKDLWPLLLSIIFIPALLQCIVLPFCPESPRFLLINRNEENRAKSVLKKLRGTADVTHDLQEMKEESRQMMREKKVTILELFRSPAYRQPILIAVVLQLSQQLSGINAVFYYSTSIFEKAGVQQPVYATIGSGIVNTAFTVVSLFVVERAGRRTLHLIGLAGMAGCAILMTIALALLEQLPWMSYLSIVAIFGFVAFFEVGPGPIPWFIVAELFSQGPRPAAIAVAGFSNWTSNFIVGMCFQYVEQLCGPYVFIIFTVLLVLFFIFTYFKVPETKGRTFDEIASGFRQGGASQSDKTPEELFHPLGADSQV
Briefly: Inhibition of GLUT-1 in human H1299 cells assessed as 2-deoxy-D-[3H]glucose uptake at 30 uM incubated for 15 mins prior to 2-deoxy-D-[3H]glucose challenge measured after 10 mins by liquid scintillation counting analysis (reference value: 100%). In kind it is cell-based. Details: scale not given: the % may be the effect or the level left. The essentials: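 Before dosing, H1299 human lung cancer cells were washed and held in serum-free DMEM for 2 h at 37 °C in 10% CO2, then in KRP buffer for 30 min at 37 °C. Compound was added at 30 μM final and incubated 15 min at 37 °C. Uptake was started with 37 MBq/L 2-deoxy-3H glucose plus 1 mM glucose (final) and stopped after 10 min by three cold PBS washes. Cells were NaOH-lysed and lysate radioactivity read by scintillation counting. Vehicle served as negative control and WZB117 (30 μM) as positive control. n = 3.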

The subject of a further assay is P388. Kind of assay: Cytotoxicity against mouse P388 cells. In kind it is functional, cell-based.

The structures appear in SMILES notation. Some results are limits rather than exact numbers.

In general, IC50 refers to the concentration needed to halve the response being measured. With `O=C1CCC[C@@H]2C[C@H](C[C@](O)(CCc3ccccc3)O2)c2c(cc(O)c(C(=O)/C=C/c3ccccc3)c2O)O1`, the IC50 in the assay on HT-29 was more than 10 µM. Still for that read-out and setting: to `CC(=O)O[C@H]1C(=O)[C@@]2(C)[C@H]([C@H](OC(=O)c3ccccc3)[C@]3(O)C[C@H](OC(=O)[C@H](O)[C@@H](NC(=O)c4ccccc4)c4ccccc4)C(C)=C1C3(C)C)[C@]1(OC(C)=O)CO[C@@H]1C[C@@H]2O` [PACLITAXEL] belongs more than 10 µM; to `O=C1C[C@@H]2C3=C(C=C[C@@H]2O1)O[C@@H](c1ccccc1)CC3=O` [CRYPTOCARYANONE A], 10.9 µM. In turn, `O=C1C[C@@H]2C3=C(O[C@H](c4ccccc4)CC3=O)[C@@H]3[C@@H]([C@@H]4C=C5O[C@H](c6ccccc6)CC(=O)[C@@]53[C@H]3CC(=O)O[C@@H]43)[C@@H]2O1` displayed an IC50 in the assay with HT-29 of more than 10 µM.

The compound `O=C1C[C@@H]2C3=C(O[C@H](c4ccccc4)CC3=O)[C@@H]3[C@H]([C@@H]2O1)[C@H]1C[C@@H]2OC(=O)C[C@@H]2[C@@]3(C(=O)/C=C/c2ccccc2)C1=O` came in with an IC50 with HT-29 of more than 10 µM. On the same count and under the same terms, the figure for `O=C(O)C[C@H]1CC=CC(=O)/C1=C(O)/C=C/c1ccccc1` is more than 10 µg/mL. Regarding `O=C(Oc1cccc(F)c1OC(=O)c1cccc(O)c1)c1cccc(O)c1`, the Activity in assay [1] amounted to 15.7%. In turn, `O=C(/C=C/c1ccc(O)cc1)OCCCCCCCCCCCCCCCCOC(=O)/C=C/c1ccc(O)cc1` had an IC50 in the assay on HT-29 of more than 10 µM. `O=C1C[C@@H]2/C(=C(O)\C=C\c3ccccc3)C(=O)C=C[C@@H]2O1` [CRYPTOCARYONE]: the IC50 in the assay with HT-29 is 0.32 µM; with P388, 0.04 µM. In addition, the Activity in assay [1] was 58.7%.
